We go through 16 compounds from ChEMBL document CHEMBL3046857, “Novel inhibitors of the mitochondrial respiratory chain: oximes and pyrrolines isolated from Penicillium brevicompactum and synthetic analogues” (J Agric Food Chem, 2005).

Assay [1] has as its target T1, NADH-ubiquinone oxidoreductase chain 1 (Bos taurus, UniProt P03887). Kind of assay: Inhibition of Bos taurus (beef) heart NAD1 assessed as NADH-ubiquinone oxidoreductase activity. Put shortly: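 Complex I specific activity in NADH-activated beef heart submitochondrial particles (6 µg/mL; 50 mM potassium phosphate pH 7.4, 1 mM EDTA, 22 °C). Compound preincubated 5 min on ice. 75 µM NADH with 30 µM decylubiquinone as acceptor, plus 2 µM antimycin and 2 mM KCN to block downstream steps. NADH oxidation rate read at 340 nm; three assays; IC50.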

Assay [2] addresses T1, NADH-ubiquinone oxidoreductase chain 1. Kind of assay: Inhibition of Bos taurus (beef) heart NAD1 assessed as NADH oxidase activity. An outline of the steps: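 Beef heart submitochondrial particles, diluted to 0.5 mg/mL in 250 mM sucrose/10 mM Tris-HCl pH 7.4 and pre-activated with 300 µM NADH; then diluted to 6 µg/mL in 50 mM potassium phosphate pH 7.4, 1 mM EDTA, 22 °C. Compounds (ethanol stocks) preincubated with particles 5 min on ice. Aerobic oxidation of 75 µM NADH followed at 340 nm; three experiments; IC50.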

T1 sequence (P03887 whole entry): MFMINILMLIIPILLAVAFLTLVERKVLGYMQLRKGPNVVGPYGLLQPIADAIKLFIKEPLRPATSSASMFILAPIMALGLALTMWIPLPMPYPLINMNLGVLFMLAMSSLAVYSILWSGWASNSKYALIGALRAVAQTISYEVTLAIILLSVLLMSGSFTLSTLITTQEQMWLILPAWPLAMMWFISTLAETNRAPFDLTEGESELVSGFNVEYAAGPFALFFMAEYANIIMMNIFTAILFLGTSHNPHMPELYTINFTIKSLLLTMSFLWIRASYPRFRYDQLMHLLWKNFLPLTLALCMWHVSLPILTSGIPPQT

The IC50 is the point on the concentration scale where inhibition reaches its midpoint. Regarding `CCCCCCCCC(=O)CC(=O)c1ccc[nH]1`, the half-maximal inhibitory concentration (IC50) in assay [1] amounted to 14.3 µM; in assay [2] (read-out: IC50), 8.6 µM. Consider `CC(C(=O)c1ccccc1)C(=O)c1ccc[nH]1` (stereo not drawn), for which the IC50 in assay [2] (read-out: IC50) worked out at 214 µM. As for `CCC(=O)C(C)C(=O)c1ccc[nH]1` (stereo not drawn), the IC50 result in assay [2] was “Not Active”.

Turning to `CCC(=O)CC(=O)c1ccc[nH]1`, the IC50 entry in assay [2] is “Not Active”. For `CC1=C(C(C)c2cccc(Oc3ccccc3)c2)OC2/C(=N/O)CCN2C1=O` (stereo not drawn), the half-inhibitory concentration (IC50) amounted to 3.44 µM in assay [1] and 0.92 µM in assay [2] (read-out: IC50). On to `CCCCCCCC1=C(C)C(=O)N2CC/C(=N\O)C2O1` (stereo not drawn), for which the results for the concentration for half-maximal inhibition (IC50) in assay [1] and in assay [2] (read-out: IC50) were 1.52 µM and 0.27 µM, respectively. Consider `C/C=C/CCCCC1=C(C)C(=O)N2CC/C(=N\O)C2O1` (stereo not drawn), for which, in assay [2], the IC50 entry is given as “Not Active”.

For the compound `CC(C(=O)N1C=CCC1)c1cccc(Oc2ccccc2)c1` (stereo not drawn), in assay [2] (read-out: IC50), the concentration for half-maximal inhibition (IC50) is 6.82 µM. As for `CCCCCCCC(=O)C(C)C(=O)N1C=CCC1` (stereo not drawn), the IC50 in assay [2] (read-out: IC50) was found to be 4.55 µM. In the case of `C/C=C/CCCCC(=O)C(C)C(=O)N1C=CCC1` (stereo not drawn), in assay [2], the IC50 entry was “Not Active”. Consider `CC1=C(C(C)c2cccc(Oc3ccccc3)c2)OC2C(O)CCN2C1=O` (single isomer, unassigned; diastereomer 1), for which the IC50 in assay [1] amounted to 14.3 µM; in assay [2] (read-out: IC50), 5.48 µM. For the compound `CC(C(=O)C(C)c1cccc(Oc2ccccc2)c1)C(=O)N1C=CCC1` (single isomer, unassigned; diastereomer 1), the figures for the 50% inhibitory concentration (IC50) in assay [1] and in assay [2] (read-out: IC50) were 6.57 µM and 3.92 µM, respectively. `CC(C(=O)C(C)c1cccc(Oc2ccccc2)c1)C(=O)N1CC[C@H](O)C1` (single isomer, unassigned; diastereomer 1): the IC50 in assay [2] (read-out: IC50) worked out at 41.5 µM. Take `CC1=C(C(C)c2cccc(Oc3ccccc3)c2)OC2C(O)CCN2C1=O` (single isomer, unassigned; diastereomer 2): the 50% inhibitory concentration (IC50) in assay [1] was 11.9 µM; in assay [2] (read-out: IC50) it was 3.13 µM. `CC(C(=O)C(C)c1cccc(Oc2ccccc2)c1)C(=O)N1C=CCC1` (single isomer, unassigned; diastereomer 2): the IC50 stood at 16.4 µM in assay [1] and 4.4 µM in assay [2] (read-out: IC50). Turning to `CC(C(=O)C(C)c1cccc(Oc2ccccc2)c1)C(=O)N1CC[C@H](O)C1` (single isomer, unassigned; diastereomer 2), in assay [2] (read-out: IC50), the half-inhibitory concentration (IC50) turned out to be 36.3 µM.
